Compounds with a hit are over-represented: about 3.5% of the library has one in this group of screens.
RGS4 act – RGS4 potentiators or activators, primary screen, cell-based, HEK293 M3R inducible RGS4, calcium flux; carbachol calcium flux Fluo4; active compounds read low; B-score at 10 µM; 310,000 compounds, 0.92% hits; AID 463111, 2010;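 active = B-score of the integrated calcium signal more than 4 SD below the library mean, with starting fluorescence not abnormally high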;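 note: negative B-score means reduced calcium response which marks RGS4 activation or potentiation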
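Reagent: ECmax carbachol challenge; Test system: M3R-expressing HEK293 line, RGS4 induced by doxycycline; Schedule: overnight RGS4 induction, 30 min dye load 37 °C, 20 min compound RT; Detection: calcium dye Fluo4 fluorescence; Read-out: Agonist-evoked peak-minus-minimum fluorescence over baseline, integrated ratio, B score.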
MrgX1 agonist – agonists of human MrgX1 receptor, primary screen, HEK293 cells, Fluo-4 calcium flux. Mas-related G-protein coupled receptor member X1 (Homo sapiens), Q96LB2. Fluo-4 calcium fluorescence, agonist mode; active compounds read high. B-score at 10 µM. 310,000 compounds, 0.44% hits. AID 588627, 2011;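 active = calcium response B-score plate-corrected fluorescence ratio at least 3 library SD, with starting fluorescence B-score inside 5 SD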
Target sequence (Q96LB2 whole entry, looked up): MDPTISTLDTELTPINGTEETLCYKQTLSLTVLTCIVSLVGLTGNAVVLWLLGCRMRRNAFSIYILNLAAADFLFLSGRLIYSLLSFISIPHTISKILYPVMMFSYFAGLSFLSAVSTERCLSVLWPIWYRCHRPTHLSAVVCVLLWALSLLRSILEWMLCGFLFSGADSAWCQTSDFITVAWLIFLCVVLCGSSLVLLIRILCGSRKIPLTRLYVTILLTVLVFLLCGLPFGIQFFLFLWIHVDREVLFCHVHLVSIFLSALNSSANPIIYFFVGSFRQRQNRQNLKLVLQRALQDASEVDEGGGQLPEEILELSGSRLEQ
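Test system: HEK293 cells stably expressing human MrgX1 receptor; Input: fifteen thousand cells per well; Dosing: compound delivered in addition one of three; Schedule: overnight seeding, then 1 h dark dye loading; Technique: Fluo-4 NW calcium fluorescence; Measure: B-scored fluorescence response ratio; Controls: positive and negative controls per plate.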
RGS4 inh – RGS4 inhibitors, primary screen, cell-based, HEK293 M3R inducible RGS4, calcium flux. B-score at 10 µM. 310,000 compounds, 0.45% hits. Regulator of G-protein signaling 4 (Homo sapiens), P49798. Fluo-4 calcium flux; active compounds read high; triggered by carbachol at its EC20. AID 463165, 2010;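 active = B-score, a plate-corrected calcium signal, over three deviations above library mean, with baseline fluorescence within five deviations of library mean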;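 note: RGS4 expression induced by doxycycline in cells with stable M3 receptor; B-score is computed from the integrated fluorescence ratio over baseline after carbachol; higher B-score means a larger calcium signal and so more RGS4 inhibition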
Target sequence (P49798 whole entry, looked up): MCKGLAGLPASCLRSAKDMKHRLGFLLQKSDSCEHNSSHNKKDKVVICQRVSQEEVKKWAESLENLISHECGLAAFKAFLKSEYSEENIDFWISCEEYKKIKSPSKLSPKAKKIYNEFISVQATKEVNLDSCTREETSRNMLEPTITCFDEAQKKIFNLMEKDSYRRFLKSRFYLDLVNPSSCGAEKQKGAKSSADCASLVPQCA
MrgX1 antagonist – antagonists of human MrgX1 receptor, primary screen, HEK293 cells, Fluo-4 calcium flux; AID 588676, 2011; B-score at 10 µM; 310,000 compounds, 1.3% hits; BAM8-22 antagonism; active compounds read low;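 active = calcium-response B-score plate-corrected more than 3 library SD below zero, starting fluorescence within 5 deviations, no agonist response on first addition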;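 note: peak minus trough fluorescence over baseline after final BAM8-22 challenge near maximal dose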
MrgX1 allo act – positive allosteric modulators of MrgX1, primary screen, HEK293 cells, Fluo-4 calcium flux. Mas-related G-protein coupled receptor member X1 (Homo sapiens), Q96LB2. FDSS; active compounds read high. B-score at 10 µM. 310,000 compounds, 0.63% hits. AID 588675, 2011;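 active = plate-corrected calcium response at least 3 library SD above typical, normal starting fluorescence, not activating the receptor alone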;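 note: compound read alongside a low EC10 to EC30 dose of BAM8-22 agonist; peak minus trough fluorescence over baseline measured at the second addition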
RGS4 act valid – reduced carbachol calcium response, RGS4-induced M3R cells, confirmation, RGS4 activator project, cell-based, HEK293 M3R/RGS4 inducible, calcium flux, duplicate; shares compounds with RGS4 act; carbachol calcium flux Fluo4; inhibition, % at 10 µM; 1,100 compounds, 89% hits; AID 602282, 2012;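 active = inhibition above 3 SD of the buffer control wells, cut at about 41% in these data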;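 note: signal is the integrated peak-minus-minimum Fluo4 fluorescence over baseline ratio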
RGS4 act ctr – counter-screen for RGS4 activators: effect in non-induced cells; shares compounds with RGS4 act; HEK293 M3R non-induced RGS4, Fluo4 calcium flux; after carbachol challenge at its EC90; inhibition, % at 10 µM; 1,100 compounds, 82% hits;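 active = inhibition exceeding 3 SD of buffer-only control wells, cut at about 26% in these data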;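 note: percent drop in integrated peak-minus-baseline over baseline Fluo4 ratio after carbachol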
RGS4 block valid – enhanced carbachol calcium response, M3R/RGS4 cells, RGS4 inhibitor project, cell-based, validation screen, HEK293 M3R/RGS4, calcium flux. AID 492999, 2010. calcium response, % at 10 µM. 1,700 compounds, 65% hits. shares compounds with RGS4 inh. carbachol calcium Fluo-4 fluorescence; carbachol added at its EC20; 0 = buffer wells, 100 = carbachol control;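 active = duplicate-averaged calcium response above the buffer-only control mean plus 5 SD of those controls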;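 note: integrated fluorescence ratio F max minus min over baseline F0; higher response in RGS4-induced cells means RGS4 inhibition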
RGS4 uninduced – carbachol calcium response in non-induced M3R cells, confirmation, counter-screen for RGS4 inhibitor project, cell-based, HEK293 M3R; shares compounds with RGS4 inh; carbachol calcium Fluo-4; submaximal (EC20) carbachol stimulus; buffer wells 0%, carbachol control wells 100%; activity (percent), % at 10 µM; 1,900 compounds, 20% hits; AID 493000, 2010; call rule not given here;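 note: RGS4 induction absent so cells express M3R without RGS4; higher means more calcium signal and flags a non-specific hit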
RGS4 inh ctr2 – second RGS4 inhibitor counter-screen in uninduced cells lacking carbachol; HEK293 M3R/RGS4 non-induced, Fluo-4 calcium, no carbachol; normalised: buffer wells 0%, carbachol wells 100%; AID 493001; shares compounds with RGS4 inh; 1,900 compounds, 22% hits; calcium response (agonist-mode artifact), % at 10 µM;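 active = duplicate-averaged calcium rise in uninduced cells above buffer wells' mean plus 5 SD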
MrgX1 ag reconf – MrgX1 receptor agonists, duplicate retest, confirmation, HEK293 cells, Fluo-4 calcium flux; Fluo-4 calcium fluorescence, FDSS; activation, % at 10 µM; 600 compounds, 78% hits; shares compounds with MrgX1 agonist;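 active = calcium signal rise, corrected for plate position, at least 3 library SD high, with starting brightness within 5 such deviations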
MrgX1 allo conf – MrgX1 positive allosteric modulators, duplicate retest, confirmation, HEK293 cells, Fluo-4 calcium flux; shares compounds with MrgX1 allo act; Fluo-4 calcium fluorescence, FDSS; activation (ratio percentage), % at 10 µM; 1,200 compounds, 13% hits; AID 602413, 2012;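 active = ratio at least 3 SD above the weak peptide control, stable starting fluorescence, no direct agonism earlier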;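 note: compound followed by low BAM8-22 agonist challenge near EC20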
MrgX1 antag conf – MrgX1 receptor antagonists, duplicate retest, confirmation, HEK293 cells, Fluo-4 calcium flux; 2,300 compounds, 19% hits; shares compounds with MrgX1 antagonist; BAM8-22 calcium flux; active compounds read low; remaining BAM8-22 calcium response % of control (active compounds read low), % at 10 µM; AID 602420, 2012;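 active = remaining agonist calcium response no higher than 100% minus 3 SD of agonist-only control wells, with starting fluorescence near control levels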;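 note: agonist BAM8-22 given at a near maximal EC90 to ECmax level; peak minus minimum fluorescence divided by baseline after agonist addition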
HEK293 Ca flux – nonspecific calcium signal in parental HEK293, confirmation, counter-screen for MrgX1 antagonist project, parental HEK293 cells, Fluo-4 calcium flux | shares compounds with MrgX1 antagonist | Fluo-4 calcium fluorescence, FDSS | fluorescence ratio F(max-min)/F0 at 10 µM | 4,000 compounds, 2% hits | AID 624111, 2012;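 active = duplicate-averaged calcium fluorescence ratio at least three times the standard deviation of buffer wells, a nonspecific response in parental cells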
HEK293 Ca counter – calcium response in parental HEK293 cells, primary screen, counter-screen for MrgX1 allosteric activator project, cell-based, Fluo-4 calcium flux, duplicate; shares compounds with MrgX1 antagonist; Fluo-4 fluorescence ratio; active compounds read high; fluorescence ratio F(max-min)/F0 at 10 µM; 4,000 compounds, 0.4% hits;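 active = calcium fluorescence ratio, averaged over duplicates, at least 3 SD of the buffer-well ratio, meaning a nonspecific response in receptor-free cells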;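 note: untransfected parental HEK293 lacking MrgX1 used as counterscreen for MrgX1 allosteric activators; fluorescence change taken during the second addition on a kinetic imager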
HEK293 Ca cntr2 – calcium response in parental HEK293 cells, primary screen, counter-screen for MrgX1 agonist project, cell-based, Fluo-4 calcium flux, duplicate, agonist mode. shares compounds with MrgX1 antagonist. Fluo-4 calcium fluorescence (FDSS); active compounds read high. fluorescence ratio F(max-min)/F0 at 10 µM. 4,000 compounds, 8.7% hits;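 active = calcium fluorescence ratio at least three times the spread of buffer wells, meaning a non-specific response in parental cells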
Active calls of the source: *; i = inactive; · = no result given.

SMILES	RGS4 act	MrgX1 agonist	RGS4 inh	MrgX1 antagonist	MrgX1 allo act	RGS4 act valid	RGS4 act ctr	HEK293 Ca flux	HEK293 Ca counter	HEK293 Ca cntr2	others
COc1ccc(C2=NN(CN3C(=O)C(=O)c4ccccc43)C(c3ccc(OC)cc3)C2)cc1 (stereo not drawn)	i	i	i	i	i	·	·	·	·	·	RGS4 uninduced=35%*;RGS4 inh ctr2=i
COC(=O)Cn1cc(S(=O)(=O)NCc2ccc(C)cc2)c2cc([N+](=O)[O-])ccc21	i	i	i	i	i	·	·	·	·	·
O=C(NNC1=C(C(=O)C(F)(F)F)CCC1)c1ccccc1O	i	i	i	i	i	·	·	·	·	·
OCCCNc1ncnc2oc(-c3ccccc3)c(-c3ccccc3)c12	-8.4*	i	i	-5*	i	0	0	i	i	i	MrgX1 antag conf=i
CN1CC[C@]2(CCN3CCc4c(oc5ccccc45)[C@@H]3C2)N(C)C1=O	·	i	·	i	i	·	·	·	·	·
Cc1cc(C)nc(/N=C(\N)Nc2ccc(OCc3ccccc3)cc2)n1	-10*	161*	i	i	i	87*	62*	i	i	128*	MrgX1 ag reconf=590%*
Cc1ccc(/C=C/C(=O)N2CC(C)CC(C)C2)o1 (stereo not drawn)	i	i	19*	i	i	·	·	·	·	·	RGS4 block valid=31%*;RGS4 uninduced=i;RGS4 inh ctr2=i
O=C(CSc1nc2ccccc2c2c1CCCC2)N1CCOCC1	-9.3*	i	i	i	19*	92*	92*	i	i	i	MrgX1 allo conf=i
c1ccc(Cn2nnc3cnccc32)cc1	-8.4*	i	i	-6.7*	i	0	0	i	i	i	MrgX1 antag conf=i
Cc1cc(=O)[nH]c(SCC(=O)Nc2nc(-c3ccccc3)cs2)n1	i	i	i	i	i	·	·	·	·	·	RGS4 uninduced=i;RGS4 inh ctr2=i
COc1cccc(NC(=O)Nc2nc(-c3ccc(OC)c(OC)c3)cs2)c1	-8.1*	i	i	-7*	i	92*	85*	i	i	i	MrgX1 antag conf=22%*
CCCc1ccc(Oc2cn[nH]c2-c2ccc(O)c(C)c2O)cc1	-9.1*	i	i	-6.8*	i	93*	94*	i	i	i	MrgX1 antag conf=i
CC1(C)CC(=O)C2=C(C1)Nc1ccccc1NC2	-7.9*	34*	i	i	i	0	0	i	i	i	MrgX1 ag reconf=i
CCCOc1ccc(C(=O)NC(=S)NNC(=O)c2c(-c3ccccc3)noc2C)cc1	-11*	105*	i	i	i	92*	82*	i	i	115*	MrgX1 ag reconf=690%*
COc1ccc(CC(=O)Nc2cccc(-c3nnc(-c4cccc(C)c4)o3)c2)cc1OC	-9.9*	i	i	-12*	i	94*	94*	i	i	i	MrgX1 antag conf=5.5%*
CN(CC(=O)Nc1ccccc1N1CCCC1)S(=O)(=O)c1ccc(F)cc1	i	i	i	i	i	·	·	·	·	·
CCCCCCOc1ccc(N2C(=O)CC(S/C(N)=N/N=C(\C)c3cccs3)C2=O)cc1 (stereo not drawn)	i	i	7.5*	i	i	·	·	·	·	·	RGS4 block valid=i;RGS4 uninduced=i;RGS4 inh ctr2=i
CSc1ccc(CN2CCN(CC=C(C)C)C(CCO)C2)cc1 (stereo not drawn)	i	i	i	i	i	·	·	·	·	·
CN(C)C=NC(=O)c1cc(C(=O)c2ccc(Cl)cc2Cl)c[nH]1	i	i	i	i	i	·	·	·	·	·
Cc1ccc(CN=C(Nc2ccccc2)NC2CCCCC2)cc1	i	i	i	i	i	·	·	·	·	·
COc1ccccc1C(=O)Nc1c(C(=O)N(CCN(C)C)Cc2ccco2)oc2ccccc12	i	i	i	i	i	·	·	·	·	·
C#CCOc1c(Cl)cc(/C=C2/C(=O)ON=C2C)cc1OC	i	i	i	i	i	·	·	·	·	·

From PubChem
